These results are taken from ChEMBL document CHEMBL3769384, “Discovery of Tetrahydropyrazolopyridine as Sphingosine 1-Phosphate Receptor 3 (S1P3)-Sparing S1P1 Agonists Active at Low Oral Doses” (J Med Chem, 2016).

A value given as a limit tells only on which side of the number the result lay.

The target in data set [1] is T1, Cytochrome P450 3A4 (Homo sapiens, UniProt P08684). The experiment in a line: Inhibition of human CYP3A4 coexpressed in Escherichia coli with human NADPH reductase using atorvastatin as substrate at 0.1 to 100 uM by fluorescence assay. In kind it is ADME. The settings on record: TDE = time-dependent effect.
The nature of data set [2]: Lipophilicity, log D of the compound at pH 7.4 by chromatography. It is filed as physicochemical. The settings on record: buffer.
Data set [3] has as its target Sphingosine 1-phosphate receptor 3 (Homo sapiens, UniProt Q99500). The experiment in a line: Agonist activity at human S1P3 receptor expressed in RBL cells by [35S]GTP-gammaS accumulation assay. It is filed as cell-based. In outline:
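Sucrose-gradient-purified RBL S1P3 membranes (0.44 µg/well) precoupled 30 min on ice to WGA SPA beads with 2 µg/well saponin in HEPES/MgCl2/NaCl buffer pH 7.4. 5 µM GDP final and 0.3 nM [35S]GTPγS final added, then dispensed onto compound in DMSO. Read by scintillation proximity after 3 h at room temperature.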

Data set [4] concerns the target Sphingosine 1-phosphate receptor 1 (Homo sapiens, UniProt P21453). Description: Agonist activity at human S1P1 receptor expressed in CHO-K1 EDG1 cells by beta-arrestin recruitment assay. It is filed as cell-based. In a few lines: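 CHO-K1 cells stably expressing beta-arrestin 2 and S1P1 fused to complementing beta-galactosidase fragments; grown to 80% confluency, harvested enzyme-free, resuspended in HEPES/BSA assay buffer pH 7.4. Cells at 1x10^4/well added to compound in DMSO, 90 min at 37°C/5% CO2, then 15 min at room temperature; chemiluminescent detection mix 60 min at room temperature, luminescence read.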

Data set [5] is described as follows: Lipophilicity, log D of the compound at pH 2 by chromatography. It is filed as physicochemical. The note with it: buffer.
A short description of data set [6]: Lipophilicity, log D of the compound at pH 10.5 by chromatography. The note with it: buffer. In kind it is physicochemical.
Data set [7] concerns the target Sphingosine 1-phosphate receptor 5 (Homo sapiens, UniProt Q9H228). The experiment in a line: Agonist activity at human S1P5 receptor expressed in CHO-K1 cells by aequorin calcium accumulation assay. In kind it is functional, cell-based. In outline:
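CHO-K1 aequorin lines revived in DMEM F12 with 10% charcoal-stripped FBS, recovered 30 min at 37°C, then loaded 18-24 h at room temperature in the dark with 5 µM coelenterazine at 2.5x10^6 cells/mL. Cells were added at 1x10^5/well to compound, and flash luminescence was recorded immediately.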

Data set [8] has as its system Hepatocyte. Description: Intrinsic clearance in Sprague-Dawley rat hepatocytes at 0.5 uM after 2 hrs by LC-MS/MS analysis. It is filed as ADME, cell-based. In outline: (§1)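 Compound at 0.5 µM incubated with pooled cryopreserved hepatocytes (0.7 million cells/mL) in Williams Medium E at 37°C under CO2/O2. Supernatants analysed by LC-MS/MS. CLi was derived from a first-order rate constant, scaled with 1.2x10^8 cells/g liver (human, rat, mouse) or 2.4x10^8 cells/g liver (dog).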

Data set [9] is described as follows: Intrinsic clearance in beagle dog hepatocytes at 0.5 uM after 2 hrs by LC-MS/MS analysis. In kind it is ADME, cell-based, Canis lupus familiaris, Hepatocyte. In outline: as §1
The subject of data set [10] is Hepatocyte. The experiment in a line: Intrinsic clearance in CD1 mouse hepatocytes at 0.5 uM after 2 hrs by LC-MS/MS analysis. It is filed as ADME, cell-based. In outline: as §1
A short description of data set [11]: Intrinsic clearance in cynomolgus monkey hepatocytes at 0.5 uM after 2 hrs by LC-MS/MS analysis. In kind it is ADME, cell-based, Macaca fascicularis, Hepatocyte.
A short description of data set [12]: Fraction unbound in human blood after 4 hrs by LC-MS/MS analysis. In kind it is ADME, tissue-based. In outline:
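Fresh blood (CD rat, CD1 mouse, Beagle dog, single human donor) spiked at 1000 ng/mL and dialysed against PBS by rapid equilibrium dialysis for 4 h at 37°C. Matrix-matched LC-MS/MS; unbound fraction taken from the buffer/blood peak area ratio.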

The nature of data set [13]: Passive permeability from apical to basolateral side in MDCK2-MDR1 cells after 90 mins by LC-MS/MS analysis. It is filed as ADME, cell-based, Canis lupus familiaris, MDCK-II. The note with it: dog, MDCK-MDR1; read-out: permeability. In a few lines: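 MDCKII-MDR1 monolayers used 3-4 days after seeding on inserts. Apical FaSSIF at pH 5.5 or 7.4; basolateral DMEM pH 7.4 with 1% HSA. Both sides contained 2 µM GF120918 and were preincubated 30 min. A→B transport measured in triplicate after 90 min at 37°C with shaking.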

Another data set deals with T2, Cytochrome P450 1A2 (Homo sapiens, UniProt P05177).
T2 sequence (P05177 whole entry): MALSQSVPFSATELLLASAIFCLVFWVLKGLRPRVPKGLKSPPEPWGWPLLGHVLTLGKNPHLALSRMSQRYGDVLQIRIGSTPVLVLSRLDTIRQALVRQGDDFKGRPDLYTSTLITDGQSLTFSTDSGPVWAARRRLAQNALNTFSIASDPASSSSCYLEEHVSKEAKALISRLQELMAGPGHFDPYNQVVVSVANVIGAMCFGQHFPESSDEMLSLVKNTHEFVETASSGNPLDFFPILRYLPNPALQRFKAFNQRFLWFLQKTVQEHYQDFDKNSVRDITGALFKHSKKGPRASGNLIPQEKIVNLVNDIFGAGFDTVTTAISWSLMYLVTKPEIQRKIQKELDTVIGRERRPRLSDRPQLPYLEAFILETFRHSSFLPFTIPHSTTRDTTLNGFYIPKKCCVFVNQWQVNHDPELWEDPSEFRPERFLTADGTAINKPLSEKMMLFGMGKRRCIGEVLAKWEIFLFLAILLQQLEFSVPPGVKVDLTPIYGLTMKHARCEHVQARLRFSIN
Description: Inhibition of CYP1A2 (unknown origin) coexpressed in Escherichia coli with human NADPH reductase using ethoxyresorufin as substrate after 10 mins by fluorescence assay. It is filed as ADME. In a few lines:
(§2)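 Recombinant CYP co-expressed in E. coli with human NADPH reductase, incubated with an isoform-specific pro-fluorescent substrate and compound (nine concentrations, 0.1-100 µM) plus a 0.2 mM NADPH regenerating system for 10 min at 37°C. Fluorescent metabolite formation was monitored.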

The target of a further data set is Cytochrome P450 2C19 (Homo sapiens, UniProt P33261). Description: Inhibition of CYP2C19 (unknown origin) coexpressed in Escherichia coli with human NADPH reductase using 3-butyryl-7-methoxycoumarin as substrate after 10 mins by fluorescence assay. It is filed as ADME. In outline: as §2
A further data set has as its target Cytochrome P450 2D6 (Homo sapiens, UniProt P10635). The experiment in a line: Inhibition of CYP2D6 (unknown origin) coexpressed in Escherichia coli with human NADPH reductase using 4-methylaminomethyl-7-methoyxycoumarin as substrate after 10 mins by fluorescence assay. It is filed as ADME. In a few lines:
as §2

For data set [14], the target named is T1, Cytochrome P450 3A4. The experiment in a line: Inhibition of human CYP3A4 coexpressed in Escherichia coli with human NADPH reductase using midazolam as substrate at 0.1 to 100 uM by fluorescence assay. In kind it is ADME. The note with it: TDE = time-dependent effect.
A further data set deals with Salmonella typhimurium. The experiment in a line: Mutagenicity in Salmonella typhimurium by Ames test. The note with it: salmonella enterica subsp. enterica serovar typhimurium. It is filed as toxicity, organism-based. In general terms: The Ames test uses bacterial strains that need an amino acid and regain growth without it when mutated back.
Data set [15] in a line: Activation of CYP1A (unknown origin). In kind it is ADME. The note with it: human.
Data set [16] can be described thus: Oral bioavailability in rat. In kind it is ADME, organism-based. The settings on record: in vivo.
The test system of the next data set is Rattus norvegicus. Description: Lymphopenia activity in oral dosed Lewis rat.
The target in data set [17] is T1, Cytochrome P450 3A4. Description: Inhibition of human CYP3A4 by VG metabolism assay. It is filed as ADME.
Data set [18] addresses T1, Cytochrome P450 3A4. Description: Inhibition of human CYP3A4 by VR metabolism assay. In kind it is ADME.

T1 sequence (P08684 whole entry): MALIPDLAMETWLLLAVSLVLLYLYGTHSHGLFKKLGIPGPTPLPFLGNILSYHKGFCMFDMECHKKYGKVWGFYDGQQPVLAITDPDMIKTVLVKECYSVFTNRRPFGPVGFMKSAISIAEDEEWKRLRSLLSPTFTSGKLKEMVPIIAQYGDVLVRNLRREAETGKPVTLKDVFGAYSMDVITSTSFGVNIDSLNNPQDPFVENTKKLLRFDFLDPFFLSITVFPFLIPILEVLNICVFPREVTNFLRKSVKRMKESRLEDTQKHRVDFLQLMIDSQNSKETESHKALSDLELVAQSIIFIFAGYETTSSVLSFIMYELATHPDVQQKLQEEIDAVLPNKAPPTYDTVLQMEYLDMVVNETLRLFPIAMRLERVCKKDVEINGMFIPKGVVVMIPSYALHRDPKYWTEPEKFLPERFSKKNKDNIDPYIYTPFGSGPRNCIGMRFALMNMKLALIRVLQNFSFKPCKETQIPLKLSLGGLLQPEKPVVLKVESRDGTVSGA
Sequence of Cytochrome P450 2D6 (P10635 whole entry): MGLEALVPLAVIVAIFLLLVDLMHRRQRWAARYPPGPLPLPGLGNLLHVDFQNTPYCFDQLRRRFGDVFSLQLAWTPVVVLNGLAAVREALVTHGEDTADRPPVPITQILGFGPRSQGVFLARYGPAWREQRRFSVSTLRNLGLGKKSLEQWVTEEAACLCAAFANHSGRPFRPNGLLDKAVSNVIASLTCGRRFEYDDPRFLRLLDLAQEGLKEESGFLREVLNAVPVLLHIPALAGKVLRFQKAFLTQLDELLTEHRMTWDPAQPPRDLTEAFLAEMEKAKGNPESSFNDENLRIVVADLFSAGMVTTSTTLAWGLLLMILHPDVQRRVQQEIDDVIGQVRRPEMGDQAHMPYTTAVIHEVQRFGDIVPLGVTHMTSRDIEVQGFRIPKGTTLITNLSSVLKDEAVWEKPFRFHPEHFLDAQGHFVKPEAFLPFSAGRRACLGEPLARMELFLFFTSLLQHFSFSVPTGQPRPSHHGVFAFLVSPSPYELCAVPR
Sequence of Sphingosine 1-phosphate receptor 3 (Q99500 whole entry): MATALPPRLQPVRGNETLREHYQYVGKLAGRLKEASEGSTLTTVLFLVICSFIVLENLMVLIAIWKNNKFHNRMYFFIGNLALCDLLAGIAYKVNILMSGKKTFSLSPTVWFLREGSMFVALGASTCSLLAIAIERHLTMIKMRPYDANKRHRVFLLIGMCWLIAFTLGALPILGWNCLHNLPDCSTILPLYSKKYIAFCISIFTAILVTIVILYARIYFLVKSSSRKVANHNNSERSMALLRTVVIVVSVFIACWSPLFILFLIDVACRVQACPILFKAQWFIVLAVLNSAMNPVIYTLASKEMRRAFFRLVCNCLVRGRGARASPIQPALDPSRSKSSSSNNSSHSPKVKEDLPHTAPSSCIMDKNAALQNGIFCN
Sequence of Sphingosine 1-phosphate receptor 5 (Q9H228 whole entry): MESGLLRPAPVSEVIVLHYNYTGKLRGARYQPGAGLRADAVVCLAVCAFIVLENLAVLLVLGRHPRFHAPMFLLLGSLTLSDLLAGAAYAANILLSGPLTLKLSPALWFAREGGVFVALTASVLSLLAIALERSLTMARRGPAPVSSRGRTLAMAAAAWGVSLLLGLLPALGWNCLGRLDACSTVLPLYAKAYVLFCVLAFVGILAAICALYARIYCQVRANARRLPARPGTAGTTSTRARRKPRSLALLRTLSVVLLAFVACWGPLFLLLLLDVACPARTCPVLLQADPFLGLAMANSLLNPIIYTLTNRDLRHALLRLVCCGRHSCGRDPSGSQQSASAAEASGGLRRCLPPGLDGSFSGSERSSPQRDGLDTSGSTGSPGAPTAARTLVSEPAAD
Sequence of Cytochrome P450 2C19 (P33261 whole entry): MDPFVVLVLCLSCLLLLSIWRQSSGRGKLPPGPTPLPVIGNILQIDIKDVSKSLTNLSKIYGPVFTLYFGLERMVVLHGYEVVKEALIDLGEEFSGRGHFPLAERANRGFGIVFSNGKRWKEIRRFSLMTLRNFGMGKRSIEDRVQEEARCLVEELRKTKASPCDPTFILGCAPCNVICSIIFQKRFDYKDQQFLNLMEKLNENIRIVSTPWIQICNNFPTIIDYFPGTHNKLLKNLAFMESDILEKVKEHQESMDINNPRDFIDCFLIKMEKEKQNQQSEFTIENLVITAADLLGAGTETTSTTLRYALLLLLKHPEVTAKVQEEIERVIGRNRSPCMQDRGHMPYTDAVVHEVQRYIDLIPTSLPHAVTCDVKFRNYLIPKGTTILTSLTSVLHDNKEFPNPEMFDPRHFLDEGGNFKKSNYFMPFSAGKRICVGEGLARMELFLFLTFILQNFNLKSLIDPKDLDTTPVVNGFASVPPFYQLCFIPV
Sequence of Sphingosine 1-phosphate receptor 1 (P21453 whole entry, the tested form may be a part): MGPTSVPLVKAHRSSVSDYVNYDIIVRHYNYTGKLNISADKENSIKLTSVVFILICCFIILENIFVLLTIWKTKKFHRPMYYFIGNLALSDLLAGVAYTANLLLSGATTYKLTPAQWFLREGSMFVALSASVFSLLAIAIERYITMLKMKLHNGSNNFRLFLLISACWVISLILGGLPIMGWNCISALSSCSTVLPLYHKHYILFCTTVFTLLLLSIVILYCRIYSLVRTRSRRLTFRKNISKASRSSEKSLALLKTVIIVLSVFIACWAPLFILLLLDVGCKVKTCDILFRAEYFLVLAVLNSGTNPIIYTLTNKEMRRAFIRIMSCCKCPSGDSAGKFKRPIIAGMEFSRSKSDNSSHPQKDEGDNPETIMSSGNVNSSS

Regarding `Cc1c2c(nn1-c1nnc(-c3ccc(OC(C)C)c(Cl)c3)s1)CCN(CCC(=O)O)C2`, the “inhibition (INH)” value against Cytochrome P450 3A4 [1] and against Cytochrome P450 3A4 [14] was “tde” throughout. The chromatographic logD (in general, a lipophilicity value derived from retention on a column) in data set [2] stood at 3.73; in data set [5], 1.03; in data set [6], 1.53. Besides, the EC50 (as a rule, the concentration needed to bring the measured effect to its halfway point) was above 31.6 µM in [3], 0.00158 µM in data set [4] and 0.0166 µM in [7]. Besides, the CLH was 3.2 mL/min/g in the data set on Hepatocyte [8], 6 mL/min/g in [9], below 0.85 mL/min/g in the data set on Hepatocyte [10] and 4.2 mL/min/g in data set [11]. Besides, in data set [12], the fraction unbound (commonly free concentration divided by total concentration) at 4 h came out at 0.008. Further, the Papp A→B at 1.5 h in data set [13] is 14.7 ×10⁻⁶ cm/s. Besides, the IC50 (as a rule, the concentration at which inhibition is half-maximal) was above 50 µM against Cytochrome P450 1A2; above 50 µM at Cytochrome P450 2C19; above 50 µM at Cytochrome P450 2D6; 0.006 µM with Rattus norvegicus; above 50 µM against Cytochrome P450 3A4 [17]; above 50 µM at Cytochrome P450 3A4 [18]. Moreover, the Activity entry is given as “Non-toxic” in the data set with Salmonella typhimurium and “Not Active” in data set [15]. In data set [16], the bioavailability (as a rule, dose-corrected exposure relative to a reference, in per cent) was determined as 52%.
